# Assays:
# Test in all cases: stopped-flow CO2 hydration assay
# Type in all cases: biochemical
# hCA I = hCA I (Homo sapiens, UniProt P00915)
# Method in brief: (§1)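 Enzyme-catalysed CO2 hydration was followed by stopped-flow at 557 nm with 0.2 mM phenol red in 20 mM HEPES pH 7.5 and 20 mM Na2SO4. Initial rates were taken over 10–100 s at five CO2 levels (1.7–17 mM). Enzyme was preincubated 15 min at room temperature with six inhibitor concentrations (100 µM–0.1 nM). Uncatalysed rate was subtracted; Ki came from nonlinear least squares, mean of ≥3 determinations.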
# hCA VB = hCA VB (Homo sapiens, UniProt Q9Y2D0)
# Method in brief: as §1
# hCA XIII = hCA XIII (Homo sapiens, UniProt Q8N1Q1)
# Method in brief: as §1
# hCA IV = hCA IV (Homo sapiens, UniProt P22748)
# Method in brief: as §1
# hCA XII = hCA XII (Homo sapiens, UniProt O43570)
# Method in brief: as §1
# hCA III = hCA III (Homo sapiens, UniProt P07451)
# Method in brief: as §1
# hCA VI = hCA VI (Homo sapiens, UniProt P23280)
# Method in brief: as §1
# mCA XV = molecular target: T1, mCA XV (Mus musculus, UniProt Q99N23)
# T1 sequence (Q99N23 19-324): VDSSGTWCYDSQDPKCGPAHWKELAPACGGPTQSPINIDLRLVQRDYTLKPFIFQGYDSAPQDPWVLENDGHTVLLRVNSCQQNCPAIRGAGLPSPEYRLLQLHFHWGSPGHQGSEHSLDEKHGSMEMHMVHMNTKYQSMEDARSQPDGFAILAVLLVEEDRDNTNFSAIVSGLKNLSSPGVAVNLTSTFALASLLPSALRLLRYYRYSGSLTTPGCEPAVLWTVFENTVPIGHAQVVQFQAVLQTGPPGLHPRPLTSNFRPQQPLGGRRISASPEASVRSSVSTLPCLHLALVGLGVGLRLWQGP
# Method in brief: as §1
# hCA II = hCA II (Homo sapiens, UniProt P00918)
# Method in brief: as §1
# hCA VA = hCA VA (Homo sapiens, UniProt P35218)
# Method in brief: as §1
# hCA IX = hCA IX (Homo sapiens, UniProt Q16790)
# Method in brief: as §1
# hCA VII = hCA VII (Homo sapiens, UniProt P43166)
# Method in brief: as §1
# Sequence of hCA VA (P35218 39-305): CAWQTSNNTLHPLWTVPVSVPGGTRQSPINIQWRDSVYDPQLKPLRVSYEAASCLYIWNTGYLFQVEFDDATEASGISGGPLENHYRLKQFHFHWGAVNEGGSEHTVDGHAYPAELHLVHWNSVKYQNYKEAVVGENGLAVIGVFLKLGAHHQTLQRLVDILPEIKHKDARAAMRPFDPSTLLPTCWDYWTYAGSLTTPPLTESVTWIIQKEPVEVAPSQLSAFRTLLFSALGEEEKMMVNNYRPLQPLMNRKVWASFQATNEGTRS
# Sequence of hCA IV (P22748 19-284): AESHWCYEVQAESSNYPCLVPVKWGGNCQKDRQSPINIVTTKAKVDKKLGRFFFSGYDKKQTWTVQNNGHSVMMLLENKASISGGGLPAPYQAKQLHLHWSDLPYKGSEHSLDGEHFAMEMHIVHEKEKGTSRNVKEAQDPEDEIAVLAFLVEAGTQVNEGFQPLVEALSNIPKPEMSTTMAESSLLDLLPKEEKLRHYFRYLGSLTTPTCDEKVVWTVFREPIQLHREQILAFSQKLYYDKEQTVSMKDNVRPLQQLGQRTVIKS
# Sequence of hCA VII (P43166 whole entry): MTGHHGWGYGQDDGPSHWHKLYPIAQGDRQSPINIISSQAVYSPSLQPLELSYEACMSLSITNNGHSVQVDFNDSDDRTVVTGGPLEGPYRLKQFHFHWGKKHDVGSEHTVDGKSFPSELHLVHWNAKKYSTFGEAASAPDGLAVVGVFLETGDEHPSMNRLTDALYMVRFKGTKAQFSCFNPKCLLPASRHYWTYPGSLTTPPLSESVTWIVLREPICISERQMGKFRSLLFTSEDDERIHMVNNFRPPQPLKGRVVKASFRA
# Sequence of hCA VB (Q9Y2D0 34-317): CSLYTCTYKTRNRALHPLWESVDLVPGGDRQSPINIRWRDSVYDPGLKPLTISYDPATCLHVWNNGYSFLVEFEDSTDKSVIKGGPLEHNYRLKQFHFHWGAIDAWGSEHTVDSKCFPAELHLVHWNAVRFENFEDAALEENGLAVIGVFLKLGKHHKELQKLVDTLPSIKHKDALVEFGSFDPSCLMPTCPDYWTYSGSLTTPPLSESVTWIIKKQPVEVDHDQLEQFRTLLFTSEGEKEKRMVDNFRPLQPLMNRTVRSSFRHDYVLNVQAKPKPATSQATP
# Sequence of hCA XII (O43570 25-354): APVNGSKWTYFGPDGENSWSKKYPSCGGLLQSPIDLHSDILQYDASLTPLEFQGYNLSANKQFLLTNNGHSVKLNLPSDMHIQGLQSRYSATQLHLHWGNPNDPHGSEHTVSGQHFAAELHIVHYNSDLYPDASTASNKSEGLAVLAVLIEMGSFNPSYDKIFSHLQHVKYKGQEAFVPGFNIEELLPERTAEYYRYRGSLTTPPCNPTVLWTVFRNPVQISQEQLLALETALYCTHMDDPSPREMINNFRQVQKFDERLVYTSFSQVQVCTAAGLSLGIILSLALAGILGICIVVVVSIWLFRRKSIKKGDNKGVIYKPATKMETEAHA
# Sequence of hCA VI (P23280 18-308): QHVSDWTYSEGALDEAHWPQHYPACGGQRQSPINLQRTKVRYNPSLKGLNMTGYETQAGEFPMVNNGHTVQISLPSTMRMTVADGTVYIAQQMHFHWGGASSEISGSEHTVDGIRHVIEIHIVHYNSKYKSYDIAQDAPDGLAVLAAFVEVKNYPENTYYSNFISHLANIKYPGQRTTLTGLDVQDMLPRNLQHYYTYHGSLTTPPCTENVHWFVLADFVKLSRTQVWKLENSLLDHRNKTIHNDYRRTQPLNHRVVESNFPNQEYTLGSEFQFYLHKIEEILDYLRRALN
# Sequence of hCA III (P07451 2-260): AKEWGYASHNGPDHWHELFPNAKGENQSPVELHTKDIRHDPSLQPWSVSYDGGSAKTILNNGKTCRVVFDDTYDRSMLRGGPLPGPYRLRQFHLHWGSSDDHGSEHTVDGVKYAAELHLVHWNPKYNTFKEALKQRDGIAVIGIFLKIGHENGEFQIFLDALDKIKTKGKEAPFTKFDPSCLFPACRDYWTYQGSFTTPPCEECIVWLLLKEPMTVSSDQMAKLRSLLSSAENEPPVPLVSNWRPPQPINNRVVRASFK
# Sequence of hCA I (P00915 2-261): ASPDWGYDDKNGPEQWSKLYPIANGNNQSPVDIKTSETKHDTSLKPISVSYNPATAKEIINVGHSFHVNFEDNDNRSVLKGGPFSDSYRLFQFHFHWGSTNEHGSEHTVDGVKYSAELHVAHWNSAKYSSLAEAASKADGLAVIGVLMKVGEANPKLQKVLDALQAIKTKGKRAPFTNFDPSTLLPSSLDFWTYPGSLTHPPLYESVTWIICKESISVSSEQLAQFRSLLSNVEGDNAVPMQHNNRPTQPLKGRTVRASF
# Sequence of hCA XIII (Q8N1Q1 whole entry): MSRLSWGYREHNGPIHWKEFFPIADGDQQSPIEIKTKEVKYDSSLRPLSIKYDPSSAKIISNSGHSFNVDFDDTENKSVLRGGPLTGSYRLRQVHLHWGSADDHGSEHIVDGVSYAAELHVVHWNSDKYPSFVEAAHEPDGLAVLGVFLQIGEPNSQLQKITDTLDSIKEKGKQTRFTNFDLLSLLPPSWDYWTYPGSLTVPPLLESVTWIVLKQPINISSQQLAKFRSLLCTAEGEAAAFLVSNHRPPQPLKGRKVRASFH
Ki (hCA I),Ki (hCA VB),Ki (hCA XIII),Ki (hCA IV),Ki (hCA XII),Ki (hCA III),Ki (hCA VI),Ki (mCA XV),Ki (hCA II),Ki (hCA VA),Ki (hCA IX),Ki (hCA VII),Compound
9.1 µM,4.3 µM,10.4 µM,4.3 µM,4 µM,9.5 µM,3.5 µM,2.8 µM,3.6 µM,4.6 µM,9.5 µM,3.4 µM,"Cc1occc(=O)c1O [compound 1, maltol]"
8.3 µM,4 µM,10.4 µM,4.6 µM,4.5 µM,8.4 µM,3.2 µM,,4 µM,4.2 µM,10 µM,3.6 µM,"Cc1occc(=S)c1O [compound 2, thiomaltol]"
9.4 µM,3.8 µM,10.8 µM,4.4 µM,4.8 µM,7.5 µM,3.6 µM,4.7 µM,4.1 µM,4 µM,9.2 µM,3.6 µM,"On1ccccc1=S [compound 4, 1,2-HOPTO]"

# Source: PMC3019337 (ChemMedChem, 2010)
